Laboratory results from ChEMBL document CHEMBL4152390, “Discovery of the First-in-Class Dual Histone Deacetylase-Proteasome Inhibitor” (J Med Chem, 2018).
The source made the active and inactive calls. The rule behind the calls is not given here.

How the values were obtained:
Histone deacetylase 1 = Histone deacetylase 1 (Homo sapiens, UniProt Q13547); assay: Inhibition of C-terminal FLAG-His-tagged full length recombinant human HDAC1 expressed in Sf21 insect cells using RHKK(Ac)AMC as substrate by fluorescence-based assay
Chain of Histone deacetylase 1 (Q13547 whole entry): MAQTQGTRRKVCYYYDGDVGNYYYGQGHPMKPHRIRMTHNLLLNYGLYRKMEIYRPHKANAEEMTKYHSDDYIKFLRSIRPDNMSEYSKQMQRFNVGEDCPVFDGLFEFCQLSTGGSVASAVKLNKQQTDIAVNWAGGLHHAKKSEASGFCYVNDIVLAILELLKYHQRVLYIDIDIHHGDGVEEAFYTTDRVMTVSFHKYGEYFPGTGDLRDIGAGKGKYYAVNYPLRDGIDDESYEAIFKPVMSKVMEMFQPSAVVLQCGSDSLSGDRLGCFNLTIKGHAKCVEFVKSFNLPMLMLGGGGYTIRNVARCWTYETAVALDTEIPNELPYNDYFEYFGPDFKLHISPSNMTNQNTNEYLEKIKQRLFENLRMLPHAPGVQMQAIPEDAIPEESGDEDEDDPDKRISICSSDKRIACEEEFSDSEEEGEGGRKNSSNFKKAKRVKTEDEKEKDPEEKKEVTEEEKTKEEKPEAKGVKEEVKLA

SEM cells [1] = assay: Inhibition of HDAC6/chymotrypsin-like activity of 20S proteasome in human SEM cells assessed as increase in p62 protein expression at 0.1 to 10 uM after 18 hrs by Western blot assay; type: cell-based
Procedure, shortened: (§1)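 Cells treated 18 h at indicated concentrations; lysates analysed by western blot for heat shock (Grp94, HSP70, HSP40, HSP27), UPR (BIP, ATF4, ATF6, pJNK) and autophagy (LC3B, p62) proteins.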

[2] = target: T1, Proteasome component C5 (Homo sapiens) (UniProt P20618); assay: Inhibition of caspase-like activity of 20S proteasome in human HL60 cells at 4 nM to 25 uM using Z-nLPnLD-aminoluciferin as substrate after 2 hrs by proteasome-Glo assay; type: cell-based
T1 sequence (whole entry): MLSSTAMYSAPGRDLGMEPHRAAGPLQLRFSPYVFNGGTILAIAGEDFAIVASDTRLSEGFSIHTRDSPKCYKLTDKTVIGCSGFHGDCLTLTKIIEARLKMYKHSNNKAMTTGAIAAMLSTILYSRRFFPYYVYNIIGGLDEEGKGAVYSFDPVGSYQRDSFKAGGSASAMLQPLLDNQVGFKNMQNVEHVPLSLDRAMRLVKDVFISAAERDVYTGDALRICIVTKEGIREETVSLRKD

Histone deacetylase 8 = target: T2, Histone deacetylase 8 (Homo sapiens, UniProt Q9BY41); assay: Inhibition of C-terminal His-tagged recombinant human HDAC8 expressed in baculovirus infected insect cells using RHK(Ac)K(Ac)AMC as substrate by fluorescence-based assay
T2 sequence (Q9BY41 whole entry): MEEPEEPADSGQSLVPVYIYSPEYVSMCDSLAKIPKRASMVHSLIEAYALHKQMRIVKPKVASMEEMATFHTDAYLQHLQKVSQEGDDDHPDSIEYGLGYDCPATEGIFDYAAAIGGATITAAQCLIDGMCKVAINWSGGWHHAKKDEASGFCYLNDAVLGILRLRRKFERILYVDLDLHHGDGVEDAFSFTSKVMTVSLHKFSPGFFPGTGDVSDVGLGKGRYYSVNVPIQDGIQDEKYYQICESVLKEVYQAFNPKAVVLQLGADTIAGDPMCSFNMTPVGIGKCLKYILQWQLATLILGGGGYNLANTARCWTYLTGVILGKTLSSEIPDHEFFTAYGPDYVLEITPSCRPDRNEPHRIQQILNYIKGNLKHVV

[3] = Cytotoxicity against human RPMI18226 cells after 72 hrs by CellTiter-Glo luminescent cell viability assay; type: functional, cell-based; conditions: RPMI18226, 72 h
SEM cells [4] = assay: Reduction of colony forming capacity of human SEM cells at IC50 to 2 times IC50 after 48 hrs; type: functional, cell-based
Procedure, shortened: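 SEM cells pretreated in liquid medium (methods: 24 h; legend: 48 h), then plated in semisolid methylcellulose-based medium containing compound or control; colonies counted after 14 days.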

SEM cells [5] = assay: Inhibition of HDAC6/chymotrypsin-like activity of 20S proteasome in human SEM cells assessed as increase in ATF6 protein expression at 0.1 to 10 uM after 18 hrs by Western blot assay; type: cell-based; procedure, shortened: as §1
SEM cells [6] = assay: Induction of apoptosis in human SEM cells assessed as increase in caspase 3/7 activity at IC50 after 48 hrs by glo assay relative to control; type: functional
Procedure, shortened: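 Cells treated at IC50 or 2x IC50 for 48 h; caspase-3/7 activity read by luminescence after cleavage of a DEVD-containing luminogenic substrate.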

SEM cells [7] = assay: Inhibition of HDAC6/chymotrypsin-like activity of 20S proteasome in human SEM cells assessed as increase in HSP70 protein expression at 0.1 to 10 uM after 18 hrs by Western blot assay; type: cell-based; procedure, shortened: as §1
SEM cells [8] = assay: Inhibition of HDAC6/chymotrypsin-like activity of 20S proteasome in human SEM cells assessed as decrease in aggresome accumulation at IC50 to 2 times IC50 after 18 hrs by FACS analysis; type: cell-based
Procedure, shortened: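 Cells treated 18 h, then stained with a proteostat aggresome dye plus DNA stain. Imaged by fluorescence microscopy (63X objective) or analysed by FACS, with aggresome propensity factor from relative mean fluorescence intensity.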

Homo sapiens = species on record: Homo sapiens; assay: Inhibition of HDAC6/chymotrypsin-like activity of 20S proteasome in human HL60 cells assessed as increase in cleaved PARP expression at 0.1 to 10 uM after 24 hrs by immunoblot assay; type: cell-based
Procedure, shortened: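 Cells exposed for 24 h at indicated concentrations; lysates immunoblotted for acetyl-α-tubulin, acetyl-histone H3, PARP, with GAPDH as loading control.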

SEM cells [9] = assay: Inhibition of HDAC6/chymotrypsin-like activity of 20S proteasome in human SEM cells assessed as increase in HSP40 protein expression at 0.1 to 10 uM after 18 hrs by Western blot assay; type: cell-based; procedure, shortened: as §1
SEM cells [10] = assay: Cell cycle arrest in human SEM cells assessed as accumulation at S phase after 48 hrs by propidium iodide staining-based FACS analysis; type: functional

IC50 (Histone deacetylase 1): 6.9 µM | inhibition [2]: inactive | IC50 (Histone deacetylase 8): 530 nM
SMILES: C[C@H](NC(=O)[C@H](CC(=O)NCC(C)(C)C)NC(=O)c1ccc(C(=O)NO)cc1)C(=O)NCc1ccccc1
inhibition (SEM cells [1]): Active | IC50 [3]: 1750 nM | Activity (SEM cells [4]): Active | inhibition (SEM cells [5]): Active | fold change (FC) (SEM cells [6]): 6 | inhibition (SEM cells [7]): Active | inhibition (SEM cells [8]): Active | inhibition (Homo sapiens): Active | inhibition (SEM cells [9]): Active | Activity (SEM cells [10]): Dose-dependent effect
